Source: PubChem (several laboratories)
STAT1 inh-1: STAT1 signaling inhibition; NIH 3T3 STAT1-luciferase reporter, IFN-gamma, luminescence; inhibition, % at 5.5 µM; 0.35% of 200,000 active; AID 920;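 active means inhibition above a set limit, the mean inhibition across all tested compounds plus 3 SD, cut at about 34% in these data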
C8 TRAIL sens: sensitizes caspase-8 expressing cells to TRAIL; NB7+C8 cells + TRAIL, ATPlite viability luminescence; inhibition (viability loss, TRAIL sensitization), % at 10 µM; 1% of 360,000 active; AID 624354;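 active means compounds causing at least 50% loss of cell viability in the single-dose screen, relative to plate controls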
PPC-1+TRAIL kill: PPC-1 cancer cell killing with TRAIL present | 0.41% of 220,000 active | AID 1443 | PPC-1 cells + TRAIL, ATPLite viability luminescence | cell killing (% activity), % at 4 µM or 5 µM;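 active means cell killing above 50% in the first pass at 4 µM, then a duplicate retest at 5 µM averaging 50% or more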
STAT3 blocker: inhibitors of IL-6 induced STAT3 signaling; U3A cells, IL-6 STAT3-luciferase reporter, luminescence; host cell line lacks STAT1; inhibition, % at 5.5 µM; 0.89% of 190,000 active; AID 862;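 active means inhibition above the mean inhibition across all screened compounds plus 3 SD, cut at about 44% in these data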
STAT3 act-1: STAT3 signaling activation | 0.91% of 190,000 active | AID 871 | U3A cells, IL-6 STAT3-luciferase reporter, luminescence; 100% = signal with IL-6 EC80 alone | activation (% of control), % at 5.6 µM;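 active means activation above the screen-wide mean of compound activation plus 3 SD, cut at about 130% in these data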
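Material: STAT1-lacking human U3A cells, STAT3 luciferase reporter | Benchmarks: IL-6-only wells as 100% reference | Probe or stimulus: IL-6 (33 ng/mL) | Timing: Compound 1 h, then IL-6 6 h at 37 °C | Detection: Luminescence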
STAT3 act-2: confirmation of STAT3 signaling activators. shares compounds with STAT3 act-1. U3A STAT3-luciferase reporter, IL-6 potentiation, luminescence; U3A cells lack STAT1; 100 means same as IL-6 alone. potentiation (% of control), % at 5.7 µM. 64% of 1,200 active;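 active means percent activation of the STAT3 luciferase reporter above a set limit taken from the earlier primary screen, cut at about 130% in these data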
NFkB act STAT3ct: counter-screen for STAT3 activators: NF-kappaB activation | shares compounds with STAT3 act-1 | human cells, NF-kappaB reporter activation | activation (% of control), % at 5.7 µM | 11% of 1,200 active | AID 1309; in the data active means activation above about 120%;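 further: reporter induced by TNF-alpha stimulation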
STAT1 act STAT3c: activates STAT1, counter-screen to STAT3 activators; shares compounds with STAT3 act-1; NIH 3T3 STAT1-luciferase reporter, IFN-gamma, luminescence; activation (% of control), % at 5.7 µM; 13% of 1,200 active;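 active means activation above the solvent-only control well mean plus 3 SD, set per screening run, cut at about 120% in these data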
STAT1 inh-2: STAT1 inhibition, confirmation assay; shares compounds with STAT1 inh-1; NIH 3T3 STAT1-luciferase reporter, IFN-gamma, luminescence; inhibition, % at 5.5 µM; 55% of 200 active; AID 1263;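 active means triplicate mean inhibition exceeding the hit cutoff computed for the primary STAT1 screen, cut at about 35% in these data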
NFkB inh: NF-kappaB inhibition in STAT1 inhibitor counter-screen. inhibition, % at 5.7 µM. HEK293T NF-kB luciferase reporter, TNF-alpha induced, luminescence. shares compounds with STAT1 inh-1. 30% of 200 active;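 active means inhibition above the mean of solvent-only control wells plus 3 SD of those wells, cut at about 15% in these data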
STAT3 inh STAT1c: STAT3 inhibition in STAT1 inhibitor counter-screen | shares compounds with STAT1 inh-1 | U3A cells, IL-6 STAT3 luciferase reporter, luminescence; cells lacking STAT1 | inhibition, % at 5.7 µM | 20% of 200 active;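 active means inhibition above the mean of solvent-only control wells plus 3 SD, set per campaign, cut at about 25% in these data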
PPC-1 tox: kills PPC-1 cells. shares compounds with PPC-1+TRAIL kill. PPC-1 viability, ATPlite luminescence, overnight. cytotoxicity, % at 5 µM. 50% of 1,200 active;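 active means reconfirmed compounds whose average cytotoxicity reaches 50% or more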
Each line names hits and unclear results; the compound was inactive in the other large screens (follow-up assays come after a bar, where shown). This is a sample that favours compounds with a hit; in the whole collection about 1.8% have one here.

Cc1ccc(-c2nc3ccccc3c(=O)n2-c2ccncc2)cc1	none
Cc1cccc(N2CCC3(CC2)C(=O)NC(=O)NC3=O)c1	none (no result: STAT1 inh-1, PPC-1+TRAIL kill, STAT3 blocker, STAT3 act-1)
O=c1c2ccccc2nc(-c2ccc(-c3ccccc3)cc2)n1-c1ccncc1	STAT3 act-1 144 | STAT3 act-2 134 | NFkB act STAT3ct inactive | STAT1 act STAT3c inactive
NC(=S)c1cn(C2OC(CO)C(O)C2O)c2ncnc(N)c12 (centres undefined)	C8 TRAIL sens 67, PPC-1+TRAIL kill 55 (no result: STAT1 inh-1, STAT3 blocker, STAT3 act-1) | PPC-1 tox 55
Cc1cc(C)cc(N2C(=O)NC(=O)/C(=C\c3cccn3-c3ccccc3)C2=O)c1	none
Cn1c(O)c(C=NC2CCCCCC2)c(=O)[nH]c1=S	none
COc1ccccc1N1CCN(Cc2ccccc2F)CC1	none | PPC-1 tox inactive
CCN1/C(=C\C=C\C2=[N+](CC)c3ccccc3C2(C)C)C(C)(C)c2ccccc21	STAT1 inh-1 56, C8 TRAIL sens 77, PPC-1+TRAIL kill 55, STAT3 blocker 100 | PPC-1 tox 60
CC[C@@]1(O)C(=O)OCc2c1cc1n(c2=O)Cc2cc3ccccc3nc2-1	none (no result: STAT1 inh-1, C8 TRAIL sens, STAT3 blocker, STAT3 act-1)
Cc1cc(C)cc(N2C(=O)NC(=O)/C(=C\c3cccn3-c3ccc(Cl)cc3)C2=O)c1	STAT1 inh-1 38 | STAT1 inh-2 inactive | NFkB inh inactive | STAT3 inh STAT1c inactive
CC(C)[C@H]1C(=O)O[C@H](C(C)C)C(=O)N(C)[C@@H](C(C)C)C(=O)O[C@H](C(C)C)C(=O)N(C)[C@@H](C(C)C)C(=O)O[C@H](C(C)C)C(=O)N1C	STAT1 inh-1 47, C8 TRAIL sens 53 (no result: STAT3 blocker, STAT3 act-1) | STAT1 inh-2 inactive | NFkB inh inactive | STAT3 inh STAT1c inactive
C=C1C(=O)O[C@@H]2C[C@@H](C)[C@@H]3C=CC(=O)[C@@]3(C)[C@@H](O)[C@H]12	C8 TRAIL sens 77, PPC-1+TRAIL kill 60 (no result: STAT1 inh-1, STAT3 blocker, STAT3 act-1) | PPC-1 tox 57
CC(=O)N1N=C2C3CCN(CC3)C2C1c1ccc(F)cc1 (centres undefined)	none
COC(=O)C1=C(c2ccc(OC(F)(F)F)cc2)C[C@@H]2CC[C@H]1N2C(=O)NC1CCCCC1	none (no result: STAT1 inh-1, PPC-1+TRAIL kill, STAT3 blocker, STAT3 act-1)
FC(F)=C(F)CCSc1ncn[nH]1	none
Cc1cc(=O)[nH]c(SCc2nc3ccccc3c(=O)n2-c2ccccc2C)n1	none
Cc1ccc(-n2c(C)nc3cc(Cl)ccc3c2=O)nc1	none (no result: STAT1 inh-1, PPC-1+TRAIL kill, STAT3 blocker, STAT3 act-1)
Cn1ccnc1P(=S)(c1nccn1C)N1CCOCC1	none | PPC-1 tox inactive
C=C(C=O)CC1CC(O)[C@]2(C)OC3CC4OC5C[C@]6(C)O[C@]7(C)CCC8OC9C[C@]%10(C)OC%11C(C)=CC(=O)OC%11CC%10OC9C[C@@H](C)C8OC7CC6O[C@]5(C)CC5OC5C4OC3CC2O1 (some centres undefined)	C8 TRAIL sens 96, PPC-1+TRAIL kill 80 (no result: STAT3 blocker, STAT3 act-1) | PPC-1 tox 78
CCC1(OC(=O)CN)C(=O)OCc2c1cc1n(c2=O)Cc2cc3ccccc3nc2-1 (centres undefined)	none (no result: STAT1 inh-1, STAT3 blocker, STAT3 act-1) | PPC-1 tox inactive
CC(=O)OC[C@]12CCC(C)=C[C@H]1O[C@@H]1[C@H](O)[C@@H](OC(C)=O)[C@@]2(C)[C@]12CO2	C8 TRAIL sens 89, PPC-1+TRAIL kill 65 (no result: STAT1 inh-1, STAT3 blocker, STAT3 act-1) | PPC-1 tox 63
C=C(CO)CC1CC(O)[C@]2(C)OC3CC4OC5C[C@]6(C)O[C@]7(C)CCC8OC9C[C@]%10(C)OC%11C(C)=CC(=O)OC%11CC%10OC9C[C@@H](C)C8OC7CC6O[C@]5(C)C/C=C\C4OC3CC2O1 (some centres undefined)	none (no result: STAT3 blocker, STAT3 act-1)
N#CC1=C(N)Oc2c(c(=O)oc3ccccc23)C1c1ccc(OC(=O)N2CCOCC2)cc1 (centres undefined)	none (no result: STAT1 inh-1, PPC-1+TRAIL kill, STAT3 blocker, STAT3 act-1)
COC(=O)C(C)Oc1cc(C)cc2oc(=O)c3c(c12)CCCC3 (centres undefined)	none | PPC-1 tox inactive
COC1CC(OC2CCC3(C)C(CCC4C3CCC3(C)C(C5=CC(=O)OC5)C(OC(C)=O)CC43O)C2)OC(C)C1OC1OC(COC2OC(CO)C(O)C(O)C2O)C(O)C(O)C1O (centres undefined)	none (no result: STAT1 inh-1, C8 TRAIL sens, STAT3 blocker, STAT3 act-1) | PPC-1 tox 56
CC12CCC(=O)CC1CCC1C2C(=O)CC2(C)C1CCC2(C)O (centres undefined)	none (no result: STAT1 inh-1, PPC-1+TRAIL kill, STAT3 blocker, STAT3 act-1)
COc1ccc(CC(=O)C2C(=O)N(C)c3ccccc32)cc1OC (centres undefined)	none (no result: STAT1 inh-1, PPC-1+TRAIL kill, STAT3 blocker, STAT3 act-1)
